According to paper PMC12429009 (The FASEB Journal, 2025):
Changes are numbered by the printed parent chain. In names and notes the source's numbering stands. Entries after “also recorded” stand apart in the source; their conditions may differ.

T1: 14-3-3ζ WT (human), P63104
T1 chain: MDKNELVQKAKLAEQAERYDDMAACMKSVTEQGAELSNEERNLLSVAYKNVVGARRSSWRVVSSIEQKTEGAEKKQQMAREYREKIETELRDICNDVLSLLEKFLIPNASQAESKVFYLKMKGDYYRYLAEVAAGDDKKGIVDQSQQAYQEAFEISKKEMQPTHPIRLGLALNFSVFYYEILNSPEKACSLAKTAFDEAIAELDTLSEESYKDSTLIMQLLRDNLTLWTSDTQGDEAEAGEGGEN

B1: 14-3-3ζ WT, P63104 1-245 (natural protein)
chain: T1 chain
B2: 14-3-3ζ D124A (natural protein, human, UniProt P63104 1-245, looked up)
chain: T1 chain with D124A
B3: D124A (protein)
chain: T1 chain with D124A
modifications: left off: His6, end not stated, cleaved
B4: E180A: 14‐3‐3ζ amphipathic pocket mutant (protein)
chain: T1 chain with E180A
modifications: left off: His6, end not stated, cleaved
B5: Y82AN173V: 14‐3‐3ζ double mutant, monomer (protein)
chain: T1 chain with Y82A, N173V
modifications: left off: His6, end not stated, cleaved
B6: 14-3-3ζ E180AN173V (natural protein, human, UniProt P63104 1-245, looked up)
chain: T1 chain with N173V, E180A
B7: E131AN173V: 14‐3‐3ζ double mutant (protein)
chain: T1 chain with E131A, N173V
modifications: left off: His6, end not stated, cleaved
B8: N173V (protein)
chain: T1 chain with N173V
modifications: left off: His6, end not stated, cleaved
B9: R55A: 14‐3‐3ζ dimer interface mutant (protein)
chain: T1 chain with R55A
modifications: left off: His6, end not stated, cleaved
B10: 14-3-3ζ F117AN173V (natural protein, human, UniProt P63104 1-245, looked up)
chain: T1 chain with F117A, N173V
B11: 14-3-3ζ E131A (natural protein, human, UniProt P63104 1-245, looked up)
chain: T1 chain with E131A
B12: E180AN173V: 14‐3‐3ζ double mutant (protein)
chain: T1 chain with N173V, E180A
modifications: left off: His6, end not stated, cleaved
B13: 14-3-3ζ E131AN173V (natural protein, human, UniProt P63104 1-245, looked up)
chain: T1 chain with E131A, N173V
B14: Y82A: 14‐3‐3ζ mutant, monomer, ATPase null mutant (protein)
chain: T1 chain with Y82A
modifications: left off: His6, end not stated, cleaved
B15: E131A (protein)
chain: T1 chain with E131A
modifications: left off: His6, end not stated, cleaved
B16: 14-3-3ζ N173V (natural protein, human, UniProt P63104 1-245, looked up)
chain: T1 chain with N173V
B17: E131AE180A: 14‐3‐3ζ double mutant (protein, UniProt P63104 1-245, looked up, variant E131A E180A)
14-3-3 protein zeta/delta: T1 chain with E131A, E180A
B18: F117AN173V (protein)
chain: T1 chain with F117A, N173V
modifications: left off: His6, end not stated, cleaved
B19: 14-3-3ζ R55A (natural protein, human, UniProt P63104 1-245, looked up)
chain: T1 chain with R55A
B20: 14-3-3ζ E180A (natural protein, human, UniProt P63104 1-245, looked up)
chain: T1 chain with E180A

Tests used:
[1] = system: 14‐3‐3; details: cited from earlier work
[2] = Oligomeric status by native PAGE; format: physicochemical; details: 15 μg protein, 10% native gel (legend: 12%), Coomassie blue
Outline: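 Purified untagged 14‐3‐3ζ WT and mutant apoproteins (E. coli‐expressed, Ni‐NTA plus size exclusion, TEV‐cleaved), buffer‐exchanged into 50 mM Na‐HEPES pH 8.0, 150 mM NaCl, 10% glycerol, then run under nondenaturing conditions. Migration read as monomer or dimer.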

[3] = Gel filtration, Hiload 16/600 Superdex 200; format: physicochemical
Outline: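 After His‐tag removal with TEV protease, untagged 14‐3‐3ζ WT or mutant protein from E. coli BL21 DE3 was run on the Superdex 200 column in 50 mM Tris/Cl pH 8.0, 400 mM NaCl, 10% glycerol. Peak fractions collected and elution profile recorded.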

[4] = target: T1, 14-3-3ζ WT (human), P63104; test: native gel or EMSA; details: remark: other sources report otherwise
[5] = target: the molecule itself; test: native gel or EMSA
[6] = system: 14‐3‐3ζ WT and mutant proteins; test: ATPase activity; format: biochemical, human; details: 10 μM protein, 1 mM ATP, 37°C, 2 h; three independent experiments
[7] = system: FAM‐labeled peptides (mode2 phosphopeptide); test: Peptide binding ability of 14‐3‐3ζ mutant proteins by fluorescence polarization; details: FP; FAM‐labeled peptide 62.5 nM, protein 8 to 0.0625 μM, 25°C, 30 min
Outline: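 Untagged 14‑3‑3ζ mutants (E. coli BL21 DE3; Ni‑NTA, SEC, TEV cleavage) in 50 mM Na‑HEPES pH 8.0, 150 mM NaCl, 10% glycerol. Protein titrated 8 to 0.0625 μM against constant 62.5 nM N‑terminal FAM‑labeled phosphopeptide. Incubated 30 min at 25°C in the dark before anisotropy reading; K_D fitted.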

[8] = system: 14‐3‐3; details: ref 16 (Ramteke et al.); cited from earlier work
[9] = Thermal stability by nano‐DSF; format: physicochemical

Molecule	migration on native PAGE / oligomeric state [2]	stoichiometry N [5]	ATPase activity (in words, compared with WT) [6]	other results
Nc1ncnc2c1ncn2[C@@H]1O[C@H](COP(=O)(O)O)[C@@H](O)[C@H]1O [AMP]				binding to 14‐3‐3 alone [1]: Neither AMP nor the nonphospho ChREBP peptide alone can bind strongly to the 14‐3‐3; effect of AMP on 14‐3‐3‐ChREBP peptide complex [1]: stabilizes 14‐3‐3‐ChREBP peptide‐complex
14‐3‐3ζ WT: wild-type 14‐3‐3ζ protein expressed in E. coli	migrated as dimers			gel filtration elution volume [3]: 68 mL
B1				stoichiometry N [4]: 2
B2		2		
B3	migrated as dimers		higher than that of the WT protein; also recorded: enhanced ATPase activity	peptide binding of 14‐3‐3ζ mutant protein (in words) [7]: defective in peptide binding; ATPase activity (earlier study) [8]: increase in ATPase activity
B4	migrated as dimers		made no difference to the ATPase activity	
B5	could be monomeric in nature		some ATPase activity (less than the WT)	ATPase activity as percentage of the N173V mutant [6]: 20%; reduction in ATPase activity compared with N173V [6]: 80%
B6		2		
B7	migrated as dimers			
B8	migrated as dimers		had increased ATPase activity and has more affinity for ATP; also recorded: enhanced ATPase activity	peptide binding of 14‐3‐3ζ mutant protein (in words) [7]: defective in peptide binding assays; also recorded: binds less well to the phosphopeptide ligands; thermal stability (in words) [9]: more stable than the D124A
B9	migrated as dimers			peptide binding of 14‐3‐3ζ mutant protein (in words) [7]: bind all peptides with the same affinity as the WT; ATPase activity (earlier study) [8]: reduction in ATP binding and hydrolysis; also recorded: ATPase defective mutant; also recorded: decrease in the ATPase activity
B10		2		
B11		2		
B12	migrated as dimers			thermal stability (in words) [9]: most unstable and prone to aggregation
B13		2		
B14	could be monomeric in nature		near background luminescence readings‐ it is practically an ATPase null mutant	peptide binding of 14‐3‐3ζ mutant protein (in words) [7]: bound the peptide with comparable affinity to the WT; also recorded: bind all peptides with the same affinity as the WT; gel filtration elution volume [3]: 74 mL
B15	migrated as dimers		made no difference to the ATPase activity	
B16		2		
B17			decreased dramatically	
B18	migrated as dimers			
B19		2		
B20		2		
